Results as given in publication PMC3822732 (Journal of Cellular and Molecular Medicine, 2009).
pKd: −log10 of the molar value. Like-named read-outs stand apart in the source and are kept apart here.

Key:
[1] = cited from earlier work
[2] = biological target: LRP-1; conditions: read-out: Affinity for LRP-1; in other cell types; cited from earlier work
[3] = in situ brain perfusion; cited from earlier work
[4] = Immunohistochemical detection of Angiopep-2 in brain with anti-Angiopep-2 pAb; conditions: mice, 20 mg/kg tail vein, 60 min uptake, cold saline perfusion
[5] = system: bovine brain capillary endothelial cell monolayers; conditions: cited from earlier work
[6] = system: endothelial cells; experiment: Endothelial cells exposed to Angiopep-2; type: cell-based; conditions: data not shown
[7] = after in situ perfusion; cited from earlier work
[8] = system: RBE4 cells; experiment: [125I]-Angiopep-2 uptake assay in brain endothelial cells; type: cell-based, rat; conditions: [125I]-Angiopep-2 100 nM; poly-L-lysine 350 μg/ml, protamine 40 μg/ml
How it was run: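 RBE4 brain endothelial cells were grown on collagen I in α-MEM/Ham's F-12 (1:1) with 10% heat-inactivated FCS, G418 and bFGF, seeded at 5 × 10⁴ cells/well and fed 3 days. Subconfluent cells in Ringer/HEPES pH 7.4 took up the tracer for 2 min at 37°C with a polycation, ± unlabelled peptide. Cells were lysed in 0.3 M NaOH and gamma counted, with unlabelled-cell background subtracted, in quadruplicate.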

[9] = biological target: LRP-1 (Homo sapiens) (UniProt Q07954); conditions: cited from earlier work
Chain of LRP-1 (Homo sapiens) (Q07954 20-4544): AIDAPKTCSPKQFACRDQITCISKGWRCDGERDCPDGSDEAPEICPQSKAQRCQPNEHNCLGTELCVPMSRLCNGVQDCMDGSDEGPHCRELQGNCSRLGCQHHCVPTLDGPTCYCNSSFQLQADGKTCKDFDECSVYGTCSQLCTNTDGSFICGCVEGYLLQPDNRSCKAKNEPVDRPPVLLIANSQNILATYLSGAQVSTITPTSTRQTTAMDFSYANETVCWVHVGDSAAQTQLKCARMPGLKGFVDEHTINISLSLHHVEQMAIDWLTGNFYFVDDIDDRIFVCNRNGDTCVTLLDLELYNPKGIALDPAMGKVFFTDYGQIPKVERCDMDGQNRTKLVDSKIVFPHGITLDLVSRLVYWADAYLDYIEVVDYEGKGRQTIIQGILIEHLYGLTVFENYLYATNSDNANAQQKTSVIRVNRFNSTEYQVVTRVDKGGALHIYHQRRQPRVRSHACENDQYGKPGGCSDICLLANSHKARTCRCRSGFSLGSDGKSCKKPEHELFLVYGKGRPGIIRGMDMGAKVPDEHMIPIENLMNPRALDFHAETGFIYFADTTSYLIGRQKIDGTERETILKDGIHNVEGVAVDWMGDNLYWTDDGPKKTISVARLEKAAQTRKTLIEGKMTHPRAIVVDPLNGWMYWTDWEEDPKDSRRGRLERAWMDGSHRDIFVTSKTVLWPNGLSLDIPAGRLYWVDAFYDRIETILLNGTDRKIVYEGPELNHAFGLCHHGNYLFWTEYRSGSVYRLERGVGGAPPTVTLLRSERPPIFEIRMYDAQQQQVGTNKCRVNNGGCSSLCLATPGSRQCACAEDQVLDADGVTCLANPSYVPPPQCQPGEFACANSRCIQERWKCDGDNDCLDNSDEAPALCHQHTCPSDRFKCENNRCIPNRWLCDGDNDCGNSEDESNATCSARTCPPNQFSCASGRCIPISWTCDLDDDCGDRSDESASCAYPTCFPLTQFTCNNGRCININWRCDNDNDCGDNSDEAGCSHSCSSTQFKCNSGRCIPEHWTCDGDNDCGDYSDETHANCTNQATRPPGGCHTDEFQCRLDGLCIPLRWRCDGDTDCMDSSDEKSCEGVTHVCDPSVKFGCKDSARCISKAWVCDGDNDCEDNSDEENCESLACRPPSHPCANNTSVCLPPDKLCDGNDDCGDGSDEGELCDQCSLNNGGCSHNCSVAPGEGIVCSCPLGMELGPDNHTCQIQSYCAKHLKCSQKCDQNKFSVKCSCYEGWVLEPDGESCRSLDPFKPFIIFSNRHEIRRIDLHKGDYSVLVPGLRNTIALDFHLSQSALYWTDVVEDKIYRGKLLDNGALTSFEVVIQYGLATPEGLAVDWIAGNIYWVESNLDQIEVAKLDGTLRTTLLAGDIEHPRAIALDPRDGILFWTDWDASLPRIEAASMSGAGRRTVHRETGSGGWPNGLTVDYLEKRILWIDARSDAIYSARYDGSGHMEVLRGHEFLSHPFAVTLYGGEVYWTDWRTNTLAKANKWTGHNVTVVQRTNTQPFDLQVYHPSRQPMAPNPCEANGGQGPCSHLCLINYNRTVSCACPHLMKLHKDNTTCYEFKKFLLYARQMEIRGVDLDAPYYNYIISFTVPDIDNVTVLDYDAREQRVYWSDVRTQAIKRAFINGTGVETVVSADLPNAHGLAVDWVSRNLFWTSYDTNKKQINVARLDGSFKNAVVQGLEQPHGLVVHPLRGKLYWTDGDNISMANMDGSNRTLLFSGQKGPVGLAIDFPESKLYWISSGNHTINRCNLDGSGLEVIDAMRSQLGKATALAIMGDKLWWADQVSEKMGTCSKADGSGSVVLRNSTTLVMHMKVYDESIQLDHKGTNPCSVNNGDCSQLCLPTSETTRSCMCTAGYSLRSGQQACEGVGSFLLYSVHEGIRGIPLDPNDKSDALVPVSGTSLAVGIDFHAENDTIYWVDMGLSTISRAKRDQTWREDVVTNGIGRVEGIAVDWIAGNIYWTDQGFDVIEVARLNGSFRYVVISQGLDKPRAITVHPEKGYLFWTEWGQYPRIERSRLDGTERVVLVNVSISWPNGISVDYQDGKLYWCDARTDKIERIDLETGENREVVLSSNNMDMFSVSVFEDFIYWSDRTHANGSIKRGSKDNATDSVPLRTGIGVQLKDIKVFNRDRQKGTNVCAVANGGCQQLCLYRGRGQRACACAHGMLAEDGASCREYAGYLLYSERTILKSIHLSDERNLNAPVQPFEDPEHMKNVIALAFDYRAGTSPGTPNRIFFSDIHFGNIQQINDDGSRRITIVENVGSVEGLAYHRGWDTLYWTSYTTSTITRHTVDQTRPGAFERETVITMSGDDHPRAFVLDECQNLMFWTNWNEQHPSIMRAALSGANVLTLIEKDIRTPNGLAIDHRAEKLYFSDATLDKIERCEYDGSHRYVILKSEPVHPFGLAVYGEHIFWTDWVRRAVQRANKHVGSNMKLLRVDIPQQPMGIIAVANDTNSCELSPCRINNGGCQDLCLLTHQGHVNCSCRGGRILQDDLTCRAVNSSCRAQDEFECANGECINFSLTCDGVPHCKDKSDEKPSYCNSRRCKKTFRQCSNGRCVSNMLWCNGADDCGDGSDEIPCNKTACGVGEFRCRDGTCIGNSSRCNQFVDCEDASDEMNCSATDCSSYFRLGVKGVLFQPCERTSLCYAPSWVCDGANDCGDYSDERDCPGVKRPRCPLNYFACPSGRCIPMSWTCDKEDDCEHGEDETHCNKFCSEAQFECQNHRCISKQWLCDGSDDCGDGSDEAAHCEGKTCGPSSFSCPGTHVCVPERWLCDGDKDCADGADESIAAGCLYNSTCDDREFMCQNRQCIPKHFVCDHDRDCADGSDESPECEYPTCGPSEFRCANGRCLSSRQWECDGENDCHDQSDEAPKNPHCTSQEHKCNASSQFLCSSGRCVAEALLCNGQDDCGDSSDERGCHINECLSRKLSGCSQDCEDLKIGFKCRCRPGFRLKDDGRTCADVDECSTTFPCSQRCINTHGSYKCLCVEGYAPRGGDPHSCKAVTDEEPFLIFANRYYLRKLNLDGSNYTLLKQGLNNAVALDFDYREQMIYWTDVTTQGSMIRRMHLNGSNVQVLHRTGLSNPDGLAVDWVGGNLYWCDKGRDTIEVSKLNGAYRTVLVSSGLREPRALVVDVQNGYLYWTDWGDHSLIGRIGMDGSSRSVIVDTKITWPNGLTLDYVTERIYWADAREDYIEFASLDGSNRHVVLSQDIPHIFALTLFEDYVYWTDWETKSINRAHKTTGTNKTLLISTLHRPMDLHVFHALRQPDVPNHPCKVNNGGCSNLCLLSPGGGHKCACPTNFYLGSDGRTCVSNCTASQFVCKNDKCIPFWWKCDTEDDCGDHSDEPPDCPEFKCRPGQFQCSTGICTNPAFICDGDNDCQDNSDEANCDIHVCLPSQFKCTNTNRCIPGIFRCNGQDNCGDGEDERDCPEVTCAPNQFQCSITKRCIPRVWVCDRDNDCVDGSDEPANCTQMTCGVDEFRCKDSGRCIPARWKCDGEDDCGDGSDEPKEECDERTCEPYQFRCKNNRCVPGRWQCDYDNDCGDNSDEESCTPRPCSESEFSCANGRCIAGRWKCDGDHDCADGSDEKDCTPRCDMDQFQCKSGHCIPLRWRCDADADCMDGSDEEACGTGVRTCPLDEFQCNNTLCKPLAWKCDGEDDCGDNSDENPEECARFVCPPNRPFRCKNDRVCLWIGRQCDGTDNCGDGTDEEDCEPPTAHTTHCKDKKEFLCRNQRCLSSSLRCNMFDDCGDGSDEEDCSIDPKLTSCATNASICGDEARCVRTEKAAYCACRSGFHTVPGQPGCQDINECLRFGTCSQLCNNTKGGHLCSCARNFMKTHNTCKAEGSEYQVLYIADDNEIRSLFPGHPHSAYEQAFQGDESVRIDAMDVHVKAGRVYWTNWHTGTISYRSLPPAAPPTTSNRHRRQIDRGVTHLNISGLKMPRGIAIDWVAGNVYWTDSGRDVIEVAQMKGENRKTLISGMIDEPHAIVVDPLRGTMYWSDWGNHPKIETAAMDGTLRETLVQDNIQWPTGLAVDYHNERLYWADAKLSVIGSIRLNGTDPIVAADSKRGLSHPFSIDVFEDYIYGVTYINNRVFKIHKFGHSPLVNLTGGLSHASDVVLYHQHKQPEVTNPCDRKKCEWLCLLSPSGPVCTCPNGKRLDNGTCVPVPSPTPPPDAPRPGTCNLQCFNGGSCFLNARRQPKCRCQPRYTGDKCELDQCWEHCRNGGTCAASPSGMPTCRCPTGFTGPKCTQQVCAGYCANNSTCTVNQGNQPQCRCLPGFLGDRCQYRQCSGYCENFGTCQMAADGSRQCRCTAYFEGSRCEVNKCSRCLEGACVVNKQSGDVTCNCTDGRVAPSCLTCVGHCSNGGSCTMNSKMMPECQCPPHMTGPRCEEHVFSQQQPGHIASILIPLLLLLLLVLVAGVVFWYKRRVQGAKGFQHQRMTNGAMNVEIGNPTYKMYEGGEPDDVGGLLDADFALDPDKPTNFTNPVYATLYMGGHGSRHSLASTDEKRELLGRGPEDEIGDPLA

[10] = biological target: LRP-1 (Homo sapiens) (UniProt Q07954); conditions: cited from earlier work; remark: listed apart in the source

Chain of receptor-associated protein (RAP) (P30533 35-357): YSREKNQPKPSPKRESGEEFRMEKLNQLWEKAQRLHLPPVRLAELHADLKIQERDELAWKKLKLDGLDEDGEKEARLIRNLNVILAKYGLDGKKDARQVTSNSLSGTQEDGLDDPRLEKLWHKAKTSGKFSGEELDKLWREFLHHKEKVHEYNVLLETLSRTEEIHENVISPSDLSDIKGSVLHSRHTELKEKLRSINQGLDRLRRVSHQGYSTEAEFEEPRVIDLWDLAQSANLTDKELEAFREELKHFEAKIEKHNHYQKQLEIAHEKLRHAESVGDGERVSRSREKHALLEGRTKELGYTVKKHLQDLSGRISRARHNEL

**Q.** For Cy5.5, which “Passage of free dye across the BBB” value [1] is on record?
**A.** Its value is “does not cross the BBB”.

**Q.** With “RAP: receptor-associated protein, an LRP ligand” as the substance, how does the pKd [2] read?
**A.** The pKd was about 8.70.

**Q.** Which results are given for TFFYGGSRGKRNNFKTEEY [Angiopep-2]?
**A.** Permeability of the BBB to inulin in the presence of Angiopep-2 [3]: unaffected; Immunohistochemical detection in brain after IV bolus injection [4]: present in the brain parenchyma; In vitro BBB transcytosis [5]: high BBB transcytosis in vitro; Effect of exposure to Angiopep-2 on endothelial cells [6]: unaffected; Apparent distribution volume in brain parenchyma vs transferrin [7]: greater apparent distribution volume in brain parenchyma than transferrin

**Q.** For TFFYGGSRGRRNNFRTEEY [Angiopep-7], which “In vitro BBB transcytosis” value [5] is on record?
**A.** The value was “did not exhibit in vitro transcytosis”.

**Q.** With poly-L-glutamine as the substance, how does the “Inhibition of [125I]-Angiopep-2 uptake into RBE4 cells” value (shortened to “Inhibition”) [8] read?
**A.** Its value is “unaffected”.

**Q.** Which “Inhibition” value [8] does the source give for poly-L-lysine here?
**A.** Its value is 69%.

**Q.** For protamine, which “Inhibition” value [8] is on record?
**A.** The value was 79%.

**Q.** With “receptor-associated protein (RAP) (from UniProt P30533)” as the substance, how does the pKd [9] read?
**A.** The pKd was 8.70.

**Q.** With α2-macroglobulin (from UniProt P01023) as the substance, how does the pKd [10] read?
**A.** The pKd was 8.70.

**Q.** With α2-macroglobulin: LRP-1 ligand as the substance, how does the pKd [2] read?
**A.** The pKd was about 8.70.
